# Source: PubChem BioAssay
# Sampled rows, rich in hits. Any-hit rate of the full collection: about 5.9%.
# T cruzi growth – blocks T. cruzi growth in NIH3T3 culture | T. cruzi beta-gal in NIH3T3, GalScreen luminescence, 90 h | 77,000 tested, 5.9% active | inhibition, % at 8.34 µM;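 active = mean inhibition above about 93%, with at least 55% of replicates each passing it, limit read from the data, passing the limit was not always enough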
# IDH1 R132H inh – blocks human IDH1 R132H reductase activity; O75874; diaphorase/resazurin fluorescence, 60 min; inhibition, % at 10 µM; 70,000 tested, 0.18% active; in the data active = inhibition above about 34%;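 also: 0% = DMSO and 100% = no enzyme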
# Pf Dd2 inh – P. falciparum Dd2 growth inhibition | AID 1159554 | activity change, % at 10 µM | SYBR Green, 72 h; hits give low values | 94,000 tested, 2.3% active; in the data active = activity change below about -80%
# GASC1 inh – inhibitors of human demethylase GASC-1 KDM4C. Q9H3R0. GST-KDM4C 2-372, H3K9me3 peptide, LANCE TR-FRET. inhibition, % at 12.5 µM. 96,000 tested, 0.15% active;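 active = mean replicate inhibition above about 25%, with at least 55% of replicates also reaching it, limit read from the data, passing the limit was not always enough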
# Target sequence (Q9H3R0 2-372 limits assumed): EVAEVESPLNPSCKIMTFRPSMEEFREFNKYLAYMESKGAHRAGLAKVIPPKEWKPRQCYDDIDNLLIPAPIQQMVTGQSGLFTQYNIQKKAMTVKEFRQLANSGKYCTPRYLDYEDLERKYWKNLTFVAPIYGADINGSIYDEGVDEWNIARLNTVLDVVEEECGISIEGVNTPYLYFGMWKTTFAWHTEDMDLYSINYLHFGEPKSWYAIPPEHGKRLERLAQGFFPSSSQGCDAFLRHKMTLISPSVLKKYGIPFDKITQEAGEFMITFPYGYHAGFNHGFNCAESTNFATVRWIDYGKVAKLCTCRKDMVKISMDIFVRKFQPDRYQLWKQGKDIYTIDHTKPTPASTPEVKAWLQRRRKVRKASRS
#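 Material: GST-tagged GASC-1 (JMJD2C) catalytic fragment, aa 2-372. Input: enzyme final amount 10 nM. Medium: HEPES buffer, pH 7.5, plus ascorbate. Reagent: H3K9me3 peptide substrate, Fe(II), 2-oxoglutarate. Doses: single dose. Times: reaction 30 min RT, detection step 1 h RT. Measured by: LANCE TR-FRET. Evaluation: Fall in 671/618 emission ratio as inhibition.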
# Numbers without * were called inactive; . = no result shown; ! = a repeat was not active.
SMILES,T cruzi growth,IDH1 R132H inh,Pf Dd2 inh,GASC1 inh
CCn1c(SCC(=O)Nc2c(C)cc(C)cc2C)nnc1-c1ccccc1C,.,0,.,.
CCCC#Cc1ccc2c(c1)[C@H]1[C@H](CCN1Cc1ccccc1F)[C@@H](CO)N2,.,.,-83*,0
CC(=O)N(C)c1ccc(NC(=O)COc2ccc([N+](=O)[O-])cc2)cc1,.,0,.,.
N#C[C@@H]1[C@@H](c2ccc(C#CC3CCCCC3)cc2)[C@H](CO)N1C(=O)Nc1ccc(F)cc1,.,.,-86*,-1
O=C(CSc1nc2ccccc2s1)Nc1ccc(I)cc1,.,1,.,.
C[C@H]1CN([C@@H](C)CO)C(=O)c2cccc(NC(=O)CCCCCC(=O)Nc3ccccc3N)c2O[C@@H]1CN(C)C(=O)Nc1ccc(C(F)(F)F)cc1,.,0,-82*,2
CCOC(=O)c1c(NC(=O)COc2ccc(Cl)cc2C)sc2c1CCC2,.,0,.,.
COc1cc(NC(=O)COc2ccc([N+](=O)[O-])cc2)cc(OC)c1,.,0,.,.
CCCC(=O)N1CC2(C1)CN(Cc1ccc(Cl)cc1)[C@H](CO)c1[nH]c3cc(OC)ccc3c12,.,.,-90*,0
C[C@@H]1CCCCO[C@@H](CN(C)C(=O)Nc2ccc(F)cc2)[C@@H](C)CN([C@@H](C)CO)C(=O)c2cc(NC(=O)C3CCCCC3)ccc2O1,72,.,-86*,1
C[C@@H]1CN([C@H](C)CO)S(=O)(=O)c2ccc(-c3ccccc3)cc2O[C@H]1CN(C)Cc1ccncc1,-22,.,-35,0
COc1ccc(NC(=O)N(C)C[C@H]2Oc3ccc(NC(=O)Nc4ccc(C(F)(F)F)cc4)cc3CC(=O)N([C@H](C)CO)C[C@@H]2C)cc1,35,1,-88*,-1
CN(C)CCCNc1oc(-c2ccccc2F)nc1C#N,.,0,.,.
C[C@H](CO)N1C[C@H](C)[C@H](CN(C)C(=O)Nc2cccc3ccccc23)OCCCC[C@H](C)Oc2ccc(NC(=O)Cc3ccccc3)cc2C1=O,42,.,-82*,-3
C[C@@H]1CN([C@H](C)CO)C(=O)c2cccc(NC(=O)CCCCCC(=O)Nc3ccccc3N)c2O[C@@H]1CN(C)S(=O)(=O)c1ccc(Cl)cc1,87,0,-88*,0
COc1ccc2c3c(n(C)c2c1)[C@@H](CO)N(Cc1cc(F)ccc1F)CC31CCN(C(=O)C2CC2)CC1,.,.,-81*,-2
CC(C)C#Cc1ccc2c(c1)O[C@H](CN(C)Cc1ccccn1)[C@H](C)CN([C@@H](C)CO)S2(=O)=O,74,-2,-74,.
O=C(CCCCCC(=O)N/N=C/c1cc(O)ccc1O)NO,.,69*,.,.
Fc1cccc(-c2ccc(C3[C@@H]4CN(Cc5cccnc5)C[C@H]3N4)cc2)c1 (stereo not given in full),.,.,-90*!,-1
COc1ccc(NC(=O)Nc2cccc3c2O[C@H](CN(C)Cc2ccc(C(=O)Nc4ccccc4N)cc2)[C@@H](C)CN([C@H](C)CO)C3=O)cc1,.,.,-83*,-1
C[C@H](CO)N1C[C@H](C)[C@@H](CN(C)S(=O)(=O)c2ccccc2)Oc2c(NC(=O)Nc3cccc4ccccc34)cccc2C1=O,36,.,-36,8
O=S(=O)(Nc1ncccn1)c1ccc(NC(=S)N2CCN(c3ncccn3)CC2)cc1,.,0,.,.
C[C@@H]1CN([C@@H](C)CO)C(=O)c2cc(NS(=O)(=O)c3ccc(Cl)cc3)ccc2O[C@@H](C)CCCCO[C@H]1CN(C)C(=O)CCC(F)(F)F,42,.,-5,1
C[C@H](CO)N1C[C@H](C)[C@H](CN(C)Cc2ccc(C(F)(F)F)cc2)Oc2c(NC(=O)CCCCCC(=O)Nc3ccccc3N)cccc2C1=O,.,0,-86*,-1
C[C@@H]1CN([C@H](C)CO)C(=O)c2cc(NC(=O)Nc3ccc(F)cc3)ccc2O[C@H]1CN(C)Cc1ccc(-c2ccccc2)cc1,48,.,9,-1
Cn1c(SCC(=O)c2ccc(Cl)cc2)nnc1-c1ccccc1O,.,0,.,.
Cc1cccc(NC(=O)CN(c2ccc3c(c2)OCCO3)S(C)(=O)=O)c1,.,0,.,.
C[C@@H]1CN([C@H](C)CO)C(=O)c2cc(NS(=O)(=O)c3cccs3)ccc2O[C@@H]1CN(C)Cc1ccc(C(=O)Nc2ccccc2N)cc1,.,.,-87*,0
CO[C@H]1CN(C)C(=O)c2ccc(NS(=O)(=O)CC(F)(F)F)cc2OC[C@@H](C)N(Cc2nccs2)C[C@H]1C,26,0,-88*,0
